Legend:
[1] = target: Sodium channel protein type 5 subunit alpha (cardiac sodium channel) (Rattus norvegicus, UniProt P15389); assay: in vitro; conditions: sodium channel from cardiac myocytes, probe [3H]batrachotoxin ([3H]BTX)
Cavia porcellus [2] = assay: Effective dose in vivo for cardiac refractoriness (ERP) using paced guinea pig model; type: functional
Procedure, shortened: (§1)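 Guinea pig paced in vivo model. Hemodynamics recorded in normal sinus rhythm; ERP measured during brief pacing at baseline and 10 min after dosing. Bolus of 1 mL/kg via left ventricular catheter for doses <10 mg/kg; higher doses infused over 1 min. Cumulative dosing every 15 min up to the maximally tolerated dose (dP/dt reduced >50%). ED20 (ERP +20 ms) and dP/dt20 (20% drop in LV pressure-rise rate) derived by linear regression of individual dose-response curves.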

Cavia porcellus [3] = assay: In vivo index of cardiac contractility using paced guinea pig model; type: functional
Procedure, shortened: as §1

Chain of Sodium channel protein type 5 subunit alpha (cardiac sodium channel) (P15389 whole entry): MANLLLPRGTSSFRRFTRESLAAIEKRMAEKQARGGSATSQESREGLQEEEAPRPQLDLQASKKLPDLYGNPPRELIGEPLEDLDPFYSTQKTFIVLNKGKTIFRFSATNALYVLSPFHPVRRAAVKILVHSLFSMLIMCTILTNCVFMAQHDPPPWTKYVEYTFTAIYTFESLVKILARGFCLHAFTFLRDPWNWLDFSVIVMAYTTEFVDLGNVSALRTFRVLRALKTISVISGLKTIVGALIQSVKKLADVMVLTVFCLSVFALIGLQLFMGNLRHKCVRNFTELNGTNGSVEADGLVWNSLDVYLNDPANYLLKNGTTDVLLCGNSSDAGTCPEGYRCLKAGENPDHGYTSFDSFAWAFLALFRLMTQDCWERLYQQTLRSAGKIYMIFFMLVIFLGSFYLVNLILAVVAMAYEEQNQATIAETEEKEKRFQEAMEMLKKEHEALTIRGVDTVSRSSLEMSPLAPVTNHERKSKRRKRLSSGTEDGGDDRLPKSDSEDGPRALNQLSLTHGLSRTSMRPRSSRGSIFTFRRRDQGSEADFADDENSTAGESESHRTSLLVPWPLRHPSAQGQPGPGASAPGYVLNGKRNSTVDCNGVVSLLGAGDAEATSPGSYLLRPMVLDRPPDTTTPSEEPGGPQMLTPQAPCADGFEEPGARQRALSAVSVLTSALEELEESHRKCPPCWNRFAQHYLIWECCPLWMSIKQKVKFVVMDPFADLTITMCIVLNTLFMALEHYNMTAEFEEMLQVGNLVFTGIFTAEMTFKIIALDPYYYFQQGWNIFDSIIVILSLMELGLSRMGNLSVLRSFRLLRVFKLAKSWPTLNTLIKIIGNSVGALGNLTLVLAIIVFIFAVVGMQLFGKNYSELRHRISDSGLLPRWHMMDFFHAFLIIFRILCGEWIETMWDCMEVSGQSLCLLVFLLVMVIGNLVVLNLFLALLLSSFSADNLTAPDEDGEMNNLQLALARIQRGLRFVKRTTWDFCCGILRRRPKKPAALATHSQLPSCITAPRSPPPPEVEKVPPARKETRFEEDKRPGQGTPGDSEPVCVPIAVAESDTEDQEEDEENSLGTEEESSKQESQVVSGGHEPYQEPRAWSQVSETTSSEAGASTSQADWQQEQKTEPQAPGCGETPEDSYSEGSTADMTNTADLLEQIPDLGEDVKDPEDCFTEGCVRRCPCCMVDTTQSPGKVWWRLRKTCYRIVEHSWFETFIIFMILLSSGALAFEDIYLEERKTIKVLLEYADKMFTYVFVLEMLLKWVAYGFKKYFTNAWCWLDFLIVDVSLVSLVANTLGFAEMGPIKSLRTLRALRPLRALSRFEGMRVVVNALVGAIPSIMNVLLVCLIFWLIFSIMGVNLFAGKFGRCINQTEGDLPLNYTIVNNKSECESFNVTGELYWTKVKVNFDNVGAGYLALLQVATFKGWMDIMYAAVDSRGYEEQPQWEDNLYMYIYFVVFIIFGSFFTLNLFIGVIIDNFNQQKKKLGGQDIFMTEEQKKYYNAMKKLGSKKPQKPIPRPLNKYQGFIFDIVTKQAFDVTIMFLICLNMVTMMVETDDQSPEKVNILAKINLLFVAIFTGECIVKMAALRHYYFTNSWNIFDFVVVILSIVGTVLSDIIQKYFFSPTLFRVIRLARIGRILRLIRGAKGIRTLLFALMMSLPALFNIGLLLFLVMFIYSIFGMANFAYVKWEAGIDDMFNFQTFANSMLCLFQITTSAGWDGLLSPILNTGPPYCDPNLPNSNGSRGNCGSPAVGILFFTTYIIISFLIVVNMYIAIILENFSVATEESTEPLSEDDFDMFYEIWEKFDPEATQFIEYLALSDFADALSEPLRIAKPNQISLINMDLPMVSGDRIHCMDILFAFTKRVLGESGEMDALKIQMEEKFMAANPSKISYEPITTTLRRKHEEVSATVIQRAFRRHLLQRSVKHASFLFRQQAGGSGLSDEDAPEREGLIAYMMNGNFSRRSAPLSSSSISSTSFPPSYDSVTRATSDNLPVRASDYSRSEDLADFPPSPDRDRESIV

## CCC1=NC(c2ccccc2)c2ccccc2C(c2ccccc2)N1C (stereo unspecified)
[1]
  inhibition at 10 µM: 97%
Cavia porcellus [2]
  ED20: > 20 mg/kg
Cavia porcellus [3]
  dP/dt20: 0.01 mg/kg

## CC(C)C1=NC(C)(c2ccccc2)c2ccccc2CN1C (stereo unspecified)
[1]
  inhibition at 10 µM: 50%
Cavia porcellus [2]
  ED20: 0.8 mg/kg
Cavia porcellus [3]
  dP/dt20: 0.7 mg/kg

## CCC1=NC(c2ccccc2)c2ccc3ccccc3c2CN1C (stereo unspecified)
[1]
  inhibition at 10 µM: 98%
Cavia porcellus [2]
  ED20: 0.3 mg/kg
Cavia porcellus [3]
  dP/dt20: 0.06 mg/kg

## CN1C=NC(c2ccccc2)c2ccccc2C1 (stereo unspecified)
[1]
  inhibition at 10 µM: 68%
Cavia porcellus [2]
  ED20: 1.4 mg/kg
Cavia porcellus [3]
  dP/dt20: 0.9 mg/kg

## CCC1=NC(Cc2ccccc2)c2ccccc2CN1C (stereo unspecified)
[1]
  inhibition at 10 µM: 84%
Cavia porcellus [2]
  ED20: 0.2 mg/kg
Cavia porcellus [3]
  dP/dt20: 0.2 mg/kg

## CN1Cc2ccccc2C(c2ccc(Cl)cc2)N=C1CCc1ccccc1 (stereo unspecified)
[1]
  inhibition at 10 µM: 96%
Cavia porcellus [2]
  ED20: 0.2 mg/kg
Cavia porcellus [3]
  dP/dt20: 0.2 mg/kg

## CC1=NC(c2ccccc2)c2ccccc2CN1C (stereo unspecified)
[1]
  inhibition at 10 µM: 52%
Cavia porcellus [2]
  ED20: 1.2 mg/kg
Cavia porcellus [3]
  dP/dt20: 0.9 mg/kg

## CN(C)CC1=NC(C)(c2ccccc2)c2ccccc2CN1C (stereo unspecified)
[1]
  inhibition at 10 µM: 57%
Cavia porcellus [2]
  ED20: 0.8 mg/kg
Cavia porcellus [3]
  dP/dt20: 0.02 mg/kg

## CCOC(=O)CC1=NC(C)(c2ccccc2)c2ccccc2CN1C (stereo unspecified)
[1]
  inhibition at 10 µM: 79%
Cavia porcellus [2]
  ED20: 0.3 mg/kg
Cavia porcellus [3]
  dP/dt20: 0.007 mg/kg

## CCN(CC)CC1=NC(C)(c2ccccc2)c2ccccc2CN1C.Cl (stereo unspecified)
[1]
  inhibition at 10 µM: 90%
Cavia porcellus [2]
  ED20: > 20 mg/kg
Cavia porcellus [3]
  dP/dt20: 0.01 mg/kg

## CCCCC1=NC(c2ccccc2)c2ccccc2CN1C.Cl (stereo unspecified)
[1]
  inhibition at 10 µM: 83%
Cavia porcellus [2]
  ED20: 0.1 mg/kg
Cavia porcellus [3]
  dP/dt20: 0.1 mg/kg

## CN1Cc2ccccc2C(c2ccccc2)N=C1CCCc1ccccc1.Cl (stereo unspecified)
[1]
  inhibition at 10 µM: 100%
Cavia porcellus [2]
  ED20: 0.2 mg/kg
Cavia porcellus [3]
  dP/dt20: 0.12 mg/kg

## CCC1=NCc2ccccc2C(c2ccccc2)N1Cc1ccccc1.Cl (stereo unspecified)
[1]
  inhibition at 10 µM: 97%
Cavia porcellus [2]
  ED20: > 3 mg/kg
Cavia porcellus [3]
  dP/dt20: 0.3 mg/kg

## COc1ccc(CCC2=NC(c3ccccc3)c3ccccc3CN2C)cc1.Cl (stereo unspecified)
[1]
  inhibition at 10 µM: 91%
Cavia porcellus [2]
  ED20: 0.1 mg/kg
Cavia porcellus [3]
  dP/dt20: 0.66 mg/kg

## COc1ccc(C2N=C(CCc3ccccc3)N(C)Cc3ccccc32)cc1.Cl (stereo unspecified)
[1]
  inhibition at 10 µM: 95%
Cavia porcellus [2]
  ED20: 0.1 mg/kg
Cavia porcellus [3]
  dP/dt20: 0.1 mg/kg

## COc1ccc(OCC2=NC(c3ccccc3)c3ccccc3CN2C)cc1.Cl (stereo unspecified)
[1]
  inhibition at 10 µM: 98%
Cavia porcellus [2]
  ED20: 0.1 mg/kg
Cavia porcellus [3]
  dP/dt20: 0.48 mg/kg

## CN1Cc2ccccc2C(c2ccccc2)N=C1COc1ccccc1.Cl (stereo unspecified)
[1]
  inhibition at 10 µM: 98%
Cavia porcellus [2]
  ED20: 0.3 mg/kg

## CN1Cc2ccccc2C(c2ccccc2)N=C1N1CCOCC1.Cl (stereo unspecified)
[1]
  inhibition at 10 µM: 49%
Cavia porcellus [2]
  ED20: 0.6 mg/kg
Cavia porcellus [3]
  dP/dt20: 0.4 mg/kg

## CCCCCC1=NC(c2ccccc2)c2ccccc2CN1C.Cl (stereo unspecified)
[1]
  inhibition at 10 µM: 95%
Cavia porcellus [2]
  ED20: 0.1 mg/kg
Cavia porcellus [3]
  dP/dt20: 0.08 mg/kg

## CCCC1=NC(c2ccccc2)c2ccccc2CN1C.Cl (stereo unspecified)
[1]
  inhibition at 10 µM: 72%
Cavia porcellus [2]
  ED20: 0.4 mg/kg
Cavia porcellus [3]
  dP/dt20: 0.8 mg/kg

## CN1Cc2ccccc2C(c2ccccc2)N=C1N.Cl (stereo unspecified)
[1]
  inhibition at 10 µM: 91%
Cavia porcellus [2]
  ED20: 1.7 mg/kg
Cavia porcellus [3]
  dP/dt20: 1 mg/kg

## CCCCCCCCC1=NC(c2ccccc2)c2ccccc2CN1C.Cl (stereo unspecified)
[1]
  inhibition at 10 µM: 81%
Cavia porcellus [2]
  ED20: 0.2 mg/kg
Cavia porcellus [3]
  dP/dt20: 0.1 mg/kg

## CN1Cc2ccccc2C(c2ccccc2)N=C1Cc1ccccc1.Cl (stereo unspecified)
[1]
  inhibition at 10 µM: 95%
Cavia porcellus [2]
  ED20: 0.3 mg/kg
Cavia porcellus [3]
  dP/dt20: 0.15 mg/kg

## CCC1=NC(c2ccccc2)c2ccccc2CN1Cc1ccccc1.Cl (stereo unspecified)
[1]
  inhibition at 10 µM: 98%
Cavia porcellus [2]
  ED20: 1 mg/kg
Cavia porcellus [3]
  dP/dt20: 0.2 mg/kg

## CCC1=NC(c2ccccc2)c2ccccc2CN1C(C)C.Cl (stereo unspecified)
[1]
  inhibition at 10 µM: 87%
Cavia porcellus [2]
  ED20: 0.2 mg/kg
Cavia porcellus [3]
  dP/dt20: 0.15 mg/kg

## CCC1=NC(c2ccccc2)c2ccccc2CN1.Cl (stereo unspecified)
[1]
  inhibition at 10 µM: 84%
Cavia porcellus [2]
  ED20: 1.1 mg/kg
Cavia porcellus [3]
  dP/dt20: 0.2 mg/kg

## CN1Cc2ccccc2C(c2ccccc2)N=C1CCC1CCCCC1.Cl (stereo unspecified)
[1]
  inhibition at 10 µM: 98%
Cavia porcellus [2]
  ED20: 0.1 mg/kg
Cavia porcellus [3]
  dP/dt20: 0.66 mg/kg

## CC1=NC(C)(c2ccccc2)c2ccccc2CN1C.O=C(O)/C=C/C(=O)O (stereo unspecified)
[1]
  inhibition at 10 µM: 71%
Cavia porcellus [2]
  ED20: 0.8 mg/kg
Cavia porcellus [3]
  dP/dt20: 0.9 mg/kg

## CN1Cc2ccccc2C(Cc2ccccc2)N=C1CCc1ccccc1.O=C(O)/C=C/C(=O)O (stereo unspecified)
[1]
  inhibition at 10 µM: 97%
Cavia porcellus [2]
  ED20: 0.2 mg/kg
Cavia porcellus [3]
  dP/dt20: 0.04 mg/kg

## CN1Cc2ccccc2C(c2ccccc2)N=C1CN1CCCCC1.O=C(O)/C=C/C(=O)O (stereo unspecified)
[1]
  inhibition at 10 µM: 94%
Cavia porcellus [2]
  ED20: 0.4 mg/kg
Cavia porcellus [3]
  dP/dt20: 0.002 mg/kg

## CN1CCN(CC2=NC(c3ccccc3)c3ccccc3CN2C)CC1.O=C(O)/C=C/C(=O)O (stereo unspecified)
[1]
  inhibition at 10 µM: 38%
Cavia porcellus [2]
  ED20: 0.4 mg/kg
Cavia porcellus [3]
  dP/dt20: 0.1 mg/kg

## CN1Cc2ccccc2C(c2ccccc2)N=C1CN1CCOCC1.O=C(O)/C=C/C(=O)O (stereo unspecified)
[1]
  inhibition at 10 µM: 57%
Cavia porcellus [2]
  ED20: 0.25 mg/kg
Cavia porcellus [3]
  dP/dt20: 0.11 mg/kg

## CCC1=NC(C(C)=O)(c2ccccc2)c2ccccc2CN1C.O=C(O)/C=C/C(=O)O (stereo unspecified)
[1]
  inhibition at 10 µM: 28%
Cavia porcellus [2]
  ED20: 0.9 mg/kg
Cavia porcellus [3]
  dP/dt20: 0.45 mg/kg

## CN(C)CC1=NC(c2ccccc2)c2ccccc2CN1C.O=C(O)/C=C/C(=O)O (stereo unspecified)
[1]
  inhibition at 10 µM: 44%
Cavia porcellus [2]
  ED20: 0.6 mg/kg

## CCN(CC)CCNC1=NC(c2ccccc2)c2ccccc2CN1C.O=C(O)/C=C/C(=O)O (stereo unspecified)
[1]
  inhibition at 10 µM: 98%
Cavia porcellus [2]
  ED20: 0.7 mg/kg
Cavia porcellus [3]
  dP/dt20: 0.9 mg/kg

## CN1Cc2ccccc2C(C)(c2ccccc2)N=C1CCc1ccccc1 (stereo unspecified)
[1]
  inhibition at 10 µM: 97%
Cavia porcellus [2]
  ED20: 0.34 mg/kg
Cavia porcellus [3]
  dP/dt20: 0.9 mg/kg

## CN1Cc2ccccc2C(c2ccccc2)N=C1COc1ccc(Cl)cc1 (stereo unspecified)
[1]
  inhibition at 10 µM: 100%
Cavia porcellus [2]
  ED20: 0.2 mg/kg
Cavia porcellus [3]
  dP/dt20: 0.17 mg/kg

## CN1Cc2ccccc2C(c2ccccc2)N=C1N1CCCC1 (stereo unspecified)
[1]
  inhibition at 10 µM: 100%
Cavia porcellus [2]
  ED20: 0.2 mg/kg

## CN1Cc2ccccc2C(C)(c2ccccc2)N=C1CN1CCOCC1 (stereo unspecified)
[1]
  inhibition at 10 µM: 51%
Cavia porcellus [2]
  ED20: 2.4 mg/kg
Cavia porcellus [3]
  dP/dt20: 0.1 mg/kg

## CCC1=NC(COC)(c2ccccc2)c2ccccc2CN1C (stereo unspecified)
[1]
  inhibition at 10 µM: 45%
Cavia porcellus [2]
  ED20: 2.5 mg/kg
Cavia porcellus [3]
  dP/dt20: 0.1 mg/kg

## CCC1=NC(c2cccc3ccccc23)c2ccccc2CN1C (stereo unspecified)
[1]
  inhibition at 10 µM: 94%
Cavia porcellus [2]
  ED20: 0.6 mg/kg
Cavia porcellus [3]
  dP/dt20: 0.2 mg/kg

## CCC1=NC(CC)(c2ccccc2)c2ccccc2CN1C (stereo unspecified)
[1]
  inhibition at 10 µM: 78%
Cavia porcellus [2]
  ED20: 0.2 mg/kg
Cavia porcellus [3]
  dP/dt20: 0.1 mg/kg

## CN1Cc2ccccc2C(C)(c2ccccc2)N=C1CCl (stereo unspecified)
[1]
  inhibition at 10 µM: 82%
Cavia porcellus [2]
  ED20: 0.4 mg/kg
Cavia porcellus [3]
  dP/dt20: 0.002 mg/kg

## CN1Cc2ccccc2C(c2ccccc2)N=C1c1ccccc1 (stereo unspecified)
[1]
  inhibition at 10 µM: 85%
Cavia porcellus [2]
  ED20: 0.3 mg/kg
Cavia porcellus [3]
  dP/dt20: 1.1 mg/kg

## COc1ccc(C(=O)Nc2ccccc2CCC2CCCCN2C)cc1 (stereo unspecified) [ENCAINIDE]
[1]
  inhibition at 10 µM: 55%
Cavia porcellus [2]
  ED20: 0.7 mg/kg
Cavia porcellus [3]
  dP/dt20: 0.003 mg/kg

## CCN(CC)CC(=O)Nc1c(C)cccc1C [LIDOCAINE]
[1]
  inhibition at 10 µM: 10%
Cavia porcellus [2]
  ED20: 8 mg/kg
Cavia porcellus [3]
  dP/dt20: 4.3 mg/kg

## CCN(CC)CCNC(=O)c1ccc(NS(C)(=O)=O)cc1 [SEMATILIDE]
[1]
  inhibition at 10 µM: 0%
Cavia porcellus [2]
  ED20: 1.9 mg/kg
Cavia porcellus [3]
  dP/dt20: 18.7 mg/kg

## CC(C)NCC(O)c1ccc(NS(C)(=O)=O)cc1 (stereo unspecified) [SOTALOL]
[1]
  inhibition at 10 µM: 0%
Cavia porcellus [2]
  ED20: 1.3 mg/kg
Cavia porcellus [3]
  dP/dt20: 1.9 mg/kg
